This note sets out measurements from ChEMBL document CHEMBL3407346, “Design, synthesis, and biological evaluation of sulfonyl acrylonitriles as novel inhibitors of cancer metastasis and spread” (J Med Chem, 2015).

A short description of experiment [1]: Cytotoxicity against human BxPC3 cells co-cultured with human mesothelial cells at 10 uM after 4 hrs by firefly luciferase assay relative to control. In kind it is functional, BXPC-3. Put shortly: (§1)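 Co-culture of luciferase-transduced cancer cells (puromycin/G418-selected retroviral pLuc) with confluent human mesothelial monolayers. Suspended cancer cells plus 10 µM compound (final) or DMSO were overlaid for 4 h. Non-adherent cells were washed off and surviving adherent cells quantified by firefly luciferase luminescence. Efficacy = treated/DMSO luminescence ratio; mean±SEM, n=3.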

A short description of experiment [2]: Cytotoxicity against human SU86 cells co-cultured with human mesothelial cells at 10 uM after 4 hrs by firefly luciferase assay relative to control. Type of experiment: functional. Put shortly: as §1
Another experiment relates to A2780. Briefly: Cytotoxicity against human A2780 cells co-cultured with human mesothelial cells at 10 uM after 4 hrs by firefly luciferase assay relative to control. Type of experiment: functional. Put shortly: as §1
Experiment [3] in a line: Cytotoxicity against human SKOV3 cells co-cultured with human mesothelial cells at 10 uM after 4 hrs by firefly luciferase assay relative to control. In kind it is functional, SK-OV-3. Put shortly:
as §1

As for `CC(C)(C(=O)N1CCCCC1)c1ccc(S(=O)(=O)/C=C/C#N)cc1`, the Ratio worked out at 0.25 in experiment [1], 0.51 in experiment [2], 0.08 in the experiment on A2780 and 0.51 in experiment [3].

For the compound `CC(C)(C(=O)NCC(F)F)c1ccc(S(=O)(=O)/C=C/C#N)cc1`, the Ratio in experiment [1] is 0.82; in experiment [2], 0.81; with A2780, 0.86; in experiment [3] it was 1.13.

As for `N#C/C=C/S(=O)(=O)c1ccc(C2(C(=O)NCc3ccc(F)cc3)CC2)cc1`, the Ratio in experiment [1] amounted to 0.34; in experiment [2] it was 0.64; with A2780, 0.06; in experiment [3], 0.43.

For `CC(C)(c1ccc(S(=O)(=O)/C=C/C#N)cc1)c1nc2ccccc2[nH]1`, the Ratio in experiment [1] came out at 1.01; in experiment [2], 1.04; with A2780, 1.07; in experiment [3] it was 1.1.

In the case of `N#C/C=C/S(=O)(=O)c1ccc(C2(C(=O)Nc3ccccc3)CCC2)cc1`, the Ratio in experiment [1] is reported as 0.12; in experiment [2] it was 0.35; with A2780, 0.17; in experiment [3], 0.39.

In the case of `CC(C)(C)c1cc(S(=O)(=O)/C=C/C#N)ccc1OCC(=O)O`, the Ratio in experiment [1] is given as 0.81; in experiment [2], 0.97; with A2780, 1.05; in experiment [3], 0.92.

As for `CC(C)(C(=O)NCc1ccc(S(N)(=O)=O)cc1)c1ccc(S(=O)(=O)/C=C/C#N)cc1`, the Ratio in experiment [1] is given as 1; in experiment [2], 1.11; with A2780, 1; in experiment [3], 0.96.

Regarding `CN(Cc1ccc(F)cc1)C(=O)C(C)(C)c1ccc(S(=O)(=O)/C=C/C#N)cc1`, the Ratio was determined as 0.11 in experiment [1], 0.23 in experiment [2], 0.02 in the experiment on A2780 and 0.22 in experiment [3].

As for `CC(C)(C(=O)N[C@H]1CCCCNC1=O)c1ccc(S(=O)(=O)/C=C/C#N)cc1`, the Ratio is 0.82 in experiment [1], 0.97 in experiment [2], 0.84 in the experiment with A2780 and 0.85 in experiment [3].

Regarding `N#C/C=C/S(=O)(=O)c1ccc(C2(C(=O)NCc3ccc(Cl)cc3)CCOCC2)cc1`, the Ratio in experiment [1] turned out to be 0.3; in experiment [2] it was 0.66; with A2780 it was 0.46; in experiment [3] it was 0.71.

Turning to `N#C/C=C/S(=O)(=O)c1ccc(C2(C(=O)NCc3ccc(Cl)cc3)CCC2)cc1`, the Ratio in experiment [1] came out at 0.21; in experiment [2], 0.36; with A2780, 0.13; in experiment [3] it was 0.3.

For the compound `CC(C)(C(=O)Nc1ccccc1)c1ccc(S(=O)(=O)/C=C/C#N)cc1`, the Ratio in experiment [1] worked out at 0.22; in experiment [2], 0.52; with A2780, 0.17; in experiment [3] it was 0.55.

Take `CC(C)(c1ccc(S(=O)(=O)/C=C/C#N)cc1)c1nnc(Nc2ccccc2)o1`: the Ratio in experiment [1] is reported as 0.39; in experiment [2] it was 0.62; with A2780, 0.22; in experiment [3], 0.65.

`N#C/C=C/S(=O)(=O)c1ccc(C2(C(=O)Nc3ccccc3)CCOCC2)cc1`: the Ratio in experiment [1] is 0.85; in experiment [2] it was 0.92; with A2780, 0.87; in experiment [3], 0.97.

Consider `CC(C)(C)c1ccc2cc(S(=O)(=O)/C=C/C#N)ccc2n1`, for which the Ratio came out at 0.22 in experiment [1], 0.45 in experiment [2], 0.04 in the experiment on A2780 and 0.35 in experiment [3].

`N#C/C=C/S(=O)(=O)c1ccc(C2(C(=O)NC3CCCCC3)CC2)cc1`: the Ratio was 0.28 in experiment [1], 0.34 in experiment [2], 0.09 in the experiment with A2780 and 0.23 in experiment [3].

As to `CCNc1nnc(C(C)(C)c2ccc(S(=O)(=O)/C=C/C#N)cc2)o1`, the Ratio in experiment [1] is reported as 1.02; in experiment [2], 0.96; with A2780, 0.86; in experiment [3], 1.12.
